Measurements as given in ChEMBL document CHEMBL2375307, “Synthesis and identification of β-aryloxyquinoline based diversely fluorine substituted N-aryl quinolone derivatives as a new class of antimicrobial, antituberculosis and antioxidant agents” (Eur J Med Chem, 2013).
Converted amounts (≈) assume the structure as drawn.

Legend:
[1] = Antioxidant activity of the compound assessed as ascorbic acid equivalent of ferric tripyridyl triazine reducing activity at 200 ug/mL after 15 mins by FRAP assay; type: functional
Summary of the method: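 FRAP, modified Benzie and Strain method. Fe(III)-TPTZ reagent made with TPTZ in 40 mM HCl, FeCl3 solution and acetate buffer pH 3.6. 200 µL sample solution mixed with 3 mL reagent and held 15 min at 37 °C. Fe(II)-TPTZ read at 593 nm against an ascorbic acid standard, expressed as ascorbic acid equivalents (mmol/100 g compound).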

[2] = Toxicity in brine shrimps cysts assessed as mortality after 24 hrs relative to control; type: organism-based; settings: artemia, in vivo
[3] = Toxicity in brine shrimps cysts assessed as mortality at 50 ug/mL after 24 hrs relative to control; type: organism-based; settings: artemia, in vivo
[4] = Toxicity in brine shrimps cysts assessed as mortality at 30 ug/mL after 24 hrs relative to control; type: organism-based; settings: artemia, in vivo
[5] = Toxicity in brine shrimps cysts assessed as mortality at 40 ug/mL after 24 hrs relative to control; type: organism-based; settings: artemia, in vivo
[6] = Toxicity in brine shrimps cysts assessed as mortality at 20 ug/mL after 24 hrs relative to control; type: organism-based; settings: artemia, in vivo
[7] = Toxicity in brine shrimps cysts assessed as mortality at 5 ug/ml after 24 hrs relative to control; type: organism-based; settings: artemia, in vivo
[8] = Toxicity in brine shrimps cysts assessed as mortality at 10 ug/mL after 24 hrs relative to control; type: organism-based; settings: artemia, in vivo
[9] = test system: Mycobacterium tuberculosis; assay: Antitubercular activity against Mycobacterium tuberculosis H37Rv assessed as growth inhibition after 12 to 28 days by Lowenstein-Jensen method; type: functional
Summary of the method: (§1)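 Modified Lowenstein-Jensen method. Compound at 250 in DMSO added to liquid L-J medium, then sterilized by inspissation and incubated 24 h at 37 °C. Streaked with H37Rv harvested in 0.85% saline (5 × 10⁴ bacilli/tube) and incubated at 37 °C. Colonies read at 12, 22 and 28 days versus drug-free control; no colonies or <20 colonies scored as inhibition.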

[10] = test system: Mycobacterium tuberculosis; assay: Antitubercular activity against Mycobacterium tuberculosis H37Rv assessed as growth inhibition at 250 ug/mL after 12 to 28 days by Lowenstein-Jensen method relative to control; type: functional; settings: read-out: GI; summary of the method: as §1
[11] = test system: Candida albicans; assay: Antifungal activity against Candida albicans MTCC 227 assessed as growth inhibition after overnight incubation by NCCLS broth microdilution method; type: functional
Summary of the method: (§2)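 Broth microdilution per NCCLS in Mueller Hinton broth, compounds diluted in DMSO. Primary screen at 500, 250 and 200 µg/mL; actives retested at 100, 62.5, 50, 25 and 12.5 µg/mL. Tubes incubated overnight at 37 °C. […] Non-growing tubes subcultured overnight at 37 °C to judge bacteriostatic versus bactericidal action.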

[12] = test system: Aspergillus fumigatus; assay: Antifungal activity against Aspergillus fumigatus MTCC 3008 assessed as growth inhibition after overnight incubation by NCCLS broth microdilution method; type: functional; summary of the method: as §2
[13] = test system: Vibrio cholerae; assay: Antibacterial activity against Vibrio cholerae MTCC 3906 assessed as growth inhibition after overnight incubation by NCCLS broth microdilution method; type: functional
[14] = test system: Salmonella typhi; assay: Antibacterial activity against Salmonella typhi MTCC 98 assessed as growth inhibition after overnight incubation by NCCLS broth microdilution method; type: functional, Salmonella enterica subsp. enterica serovar Typhi; settings: Salmonella enterica
[15] = test system: Escherichia coli; assay: Antibacterial activity against Escherichia coli MTCC 443 assessed as growth inhibition after overnight incubation by NCCLS broth microdilution method; type: functional; summary of the method: as §2
[16] = test system: Streptococcus pneumoniae; assay: Antibacterial activity against Streptococcus pneumoniae MTCC 1936 assessed as growth inhibition after overnight incubation by NCCLS broth microdilution method; type: functional; summary of the method: as §2
[17] = test system: Clostridium tetani; assay: Antibacterial activity against Clostridium tetani MTCC 449 assessed as growth inhibition after overnight incubation by NCCLS broth microdilution method; type: functional
[18] = test system: Bacillus subtilis; assay: Antibacterial activity against Bacillus subtilis MTCC 441 assessed as growth inhibition after overnight incubation by NCCLS broth microdilution method; type: functional; summary of the method: as §2

Structure (SMILES)	Activity [1] [equiv]	LC50 at 24 h [2] [µg/mL]	mortality at 24 h, 50 ug/mL [3] [%]	mortality at 24 h, 30 ug/mL [4] [%]	mortality at 24 h, 40 ug/mL [5] [%]	mortality at 24 h, 20 ug/mL [6] [%]	mortality at 24 h, 5 ug/ml [7] [%]	mortality at 24 h, 10 ug/mL [8] [%]	MIC [9] [µg/mL]	inhibition of growth at 250 µg/mL [10] [%]	MIC [11] [µg/mL]	MIC [12] [µg/mL]	MIC [13] [µg/mL]	MIC [14] [µg/mL]	MIC [15] [µg/mL]	MIC [16] [µg/mL]	MIC [17] [µg/mL]	MIC [18] [µg/mL]
Cc1ccc2nc(Oc3ccc(C#N)cc3)c(C3C(C#N)=C(N)N(c4cccc(C(F)(F)F)c4)C4=C3C(=O)CC(C)(C)C4)cc2c1 (stereo not given)	339	17.1 (≈ 27.7 µM)	90	70	80	50	10	30	125 (≈ 202 µM)	93	> 1000	1000 (≈ 1610 µM)	125 (≈ 202 µM)	100 (≈ 161 µM)	100 (≈ 161 µM)	125 (≈ 202 µM)	250 (≈ 403 µM)	100 (≈ 161 µM)
NNC(=O)c1ccncc1 [ISONIAZID]									0.2 (≈ 1.46 µM)	99								
COc1ccc2nc(Oc3ccc(C#N)cc3)c(C3C(C#N)=C(N)N(c4cccc(C(F)(F)F)c4)C4=C3C(=O)CC(C)(C)C4)cc2c1 (stereo not given)	14.3									62	1000 (≈ 1570 µM)	500 (≈ 787 µM)	250 (≈ 393 µM)	200 (≈ 315 µM)	125 (≈ 197 µM)	200 (≈ 315 µM)	500 (≈ 787 µM)	250 (≈ 393 µM)
CO[C@H]1/C=C/O[C@@]2(C)Oc3c(C)c(O)c4c(O)c(c(/C=N/N5CCN(C)CC5)c(O)c4c3C2=O)NC(=O)/C(C)=C\C=C\[C@H](C)[C@H](O)[C@@H](C)[C@@H](O)[C@@H](C)[C@H](OC(C)=O)[C@@H]1C [RIFAMPIN]									40 (≈ 48.6 µM)	98								
CC1(C)CC(=O)C2=C(C1)N(c1cc(F)ccc1F)C(N)=C(C#N)C2c1cc2ccccc2nc1Oc1ccc(C#N)cc1 (stereo not given)	84.4									21	500 (≈ 872 µM)	1000 (≈ 1740 µM)	250 (≈ 436 µM)	250 (≈ 436 µM)	250 (≈ 436 µM)	100 (≈ 174 µM)	200 (≈ 349 µM)	250 (≈ 436 µM)
COc1ccc2nc(Oc3ccc(C#N)cc3)c(C3C(C#N)=C(N)N(c4cc(F)ccc4F)C4=C3C(=O)CC(C)(C)C4)cc2c1 (stereo not given)	25.4									54	> 1000	> 1000	200 (≈ 331 µM)	250 (≈ 414 µM)	200 (≈ 331 µM)	250 (≈ 414 µM)	200 (≈ 331 µM)	250 (≈ 414 µM)
Cc1ccc2nc(Oc3ccc(C#N)cc3)c(C3C(C#N)=C(N)N(c4cc(F)ccc4F)C4=C3C(=O)CC(C)(C)C4)cc2c1 (stereo not given)	13.9	27.5 (≈ 46.8 µM)	80	50	70	20	0	10	62.5 (≈ 106 µM)	99	> 1000	> 1000	25 (≈ 42.5 µM)	200 (≈ 340 µM)	62.5 (≈ 106 µM)	100 (≈ 170 µM)	100 (≈ 170 µM)	200 (≈ 340 µM)
Cc1ccc2nc(Oc3ccc(C#N)cc3)c(C3C(C#N)=C(N)N(c4ccc(F)c(F)c4)C4=C3C(=O)CC(C)(C)C4)cc2c1 (stereo not given)	122									32	> 1000	1000 (≈ 1700 µM)	250 (≈ 425 µM)	250 (≈ 425 µM)	200 (≈ 340 µM)	200 (≈ 340 µM)	250 (≈ 425 µM)	250 (≈ 425 µM)
CC1(C)CC(=O)C2=C(C1)N(c1ccc(F)c(F)c1)C(N)=C(C#N)C2c1cc2ccccc2nc1Oc1ccc(C#N)cc1 (stereo not given)	19.6									64	500 (≈ 872 µM)	500 (≈ 872 µM)	100 (≈ 174 µM)	200 (≈ 349 µM)	125 (≈ 218 µM)	200 (≈ 349 µM)	100 (≈ 174 µM)	200 (≈ 349 µM)
N#CC1=C(N)N(c2cccc(C(F)(F)F)c2)C2=C(C(=O)CCC2)C1c1cc2ccccc2nc1Oc1ccc(C#N)cc1 (stereo not given)	270									52	1000 (≈ 1730 µM)	1000 (≈ 1730 µM)	250 (≈ 433 µM)	250 (≈ 433 µM)	200 (≈ 346 µM)	125 (≈ 216 µM)	250 (≈ 433 µM)	100 (≈ 173 µM)
Cc1ccc2nc(Oc3ccc(C#N)cc3)c(C=O)cc2c1	16									26	> 1000	250 (≈ 867 µM)	125 (≈ 434 µM)	125 (≈ 434 µM)	62.5 (≈ 217 µM)	200 (≈ 694 µM)	100 (≈ 347 µM)	100 (≈ 347 µM)
COc1ccc2nc(Oc3ccc(C#N)cc3)c(C3C(C#N)=C(N)N(c4ccc(F)c(F)c4)C4=C3C(=O)CCC4)cc2c1 (stereo not given)	369									88	1000 (≈ 1740 µM)	1000 (≈ 1740 µM)	250 (≈ 434 µM)	500 (≈ 869 µM)	500 (≈ 869 µM)	200 (≈ 347 µM)	200 (≈ 347 µM)	200 (≈ 347 µM)
N#CC1=C(N)N(c2cc(F)ccc2F)C2=C(C(=O)CCC2)C1c1cc2ccccc2nc1Oc1ccc(C#N)cc1 (stereo not given)	16.4									10	> 1000	250 (≈ 458 µM)	200 (≈ 367 µM)	250 (≈ 458 µM)	100 (≈ 183 µM)	250 (≈ 458 µM)	125 (≈ 229 µM)	100 (≈ 183 µM)
